The text below walks through data of ChEMBL document CHEMBL1137780, “Isocombretastatins a versus combretastatins a: the forgotten isoCA-4 isomer as a highly promising cytotoxic and antitubulin agent” (J Med Chem, 2009).

Assay [1] can be described thus: Cytotoxicity against human NCI60 cells. The format is functional.
Assay [2] can be described thus: Cytotoxicity against human H1299 cells after 72 hrs. The format is functional, cell-based. Conditions: NCI-H1299, 72 h. The gist of the method: (§1)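 Human tumour cell lines (H1299 non-small-cell lung carcinoma, HCT116 colon carcinoma) were exposed to the test drug for 72 h. IC50 is the concentration that reduced cell growth by 50%, taken as the average of three experiments.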

The next assay concerns MDA-MB-231. Put plainly: Cytotoxicity against human MDA-MB-231 cells after 72 hrs. In kind it is functional, cell-based. Particulars: MDA-MB-231, 72 h. The method in brief:
(§2)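 Human K562 (chronic myelogenous leukemia) or MDA-MB231 (breast cancer) cells exposed to compound for 72 h; IC50 taken as concentration reducing cell growth by 50%, averaged over three experiments.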

In assay [3] the test system is HCT-116. Briefly: Cytotoxicity against human HCT116 cells after 72 hrs. Particulars: HCT-116, 72 h. The format is functional, cell-based. The gist of the method: as §1
For assay [4], the system named is K562. Briefly: Cytotoxicity against human K562 cells after 72 hrs. Particulars: K562, 72 h. The format is functional, cell-based. The gist of the method: as §2
Assay [5] in a line: Inhibition of tubulin polymerization assessed as blockade of microtubule assembly.
In assay [6] the test system is HCT-116. Put plainly: Ratio of IC50 of drug to IC50 for combretastatin CA-4 against human HCT116 cells. In kind it is functional.
Assay [7] deals with NCI-H460. Briefly: Cytotoxicity against human H460 cells. In kind it is functional, cell-based.
The subject of assay [8] is NCI-H460. Briefly: Ratio of IC50 of drug to IC50 for combretastatin CA-4 against human H460 cells. The format is functional.
For a further assay, the system named is P388. Put plainly: Cytotoxicity against mouse P388 cells. In kind it is functional. Particulars: read-out: ED50 (the source's name).
The subject of assay [9] is K562. Briefly: Cell cycle arrest in human K562 cells assessed as decrease in S phase accumulation after 24 hrs. The format is functional, cell-based. The method in brief:
(§3)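 K562 leukemia cells cultured 24 h with increasing concentrations of test agent; DNA content measured by propidium iodide staining and flow cytometry to give cell-cycle phase distribution (G1, S, G2/M).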

Assay [10] concerns K562. Put plainly: Cell cycle arrest in human K562 cells assessed as decrease in G1 phase accumulation after 24 hrs. In kind it is functional, cell-based. The method in brief: as §3
In assay [11] the test system is K562. Briefly: Cell cycle arrest in human K562 cells assessed as increase in G2/M phase accumulation after 24 hrs. The format is functional, cell-based. The gist of the method:
as §3

The next assay deals with Colon 26. Briefly: Ratio of IC50 of drug to IC50 for combretastatin CA-4 against mouse Colon 26 cells. In kind it is functional.

Calls of active or inactive are those of the source. No cut-off for these calls is given here.

The term GI50 denotes the concentration giving 50% growth inhibition. The compound `COc1ccc(/C=C\c2cc(OC)c(OC)c(OC)c2)c(O)c1O` [COMBRETASTATIN A-1] yielded a 50% growth inhibitory concentration (GI50) in assay [1] of 16.2 nM.
By IC50 is commonly meant the concentration needed to halve the response being measured. Take `C=C(c1cc(OC)c(OC)c(OC)c1)c1ccc(OC)c(O)c1O`: the 50% inhibitory concentration (IC50) came to 2000 nM in assay [2]; 820 nM with MDA-MB-231; 850 nM with HCT-116 [3]; 750 nM in the assay on K562 [4]; 2100 nM in assay [5] (read-out: IC50).
As to `COc1ccc(/C(=C/C#N)c2cc(OC)c(OC)c(OC)c2)cc1O` (mixture of isomers), the IC50 is 3 nM in the assay with HCT-116 [3] and 4300 nM in assay [5] (read-out: IC50). Moreover, the “Ratio IC50” value in the assay on HCT-116 [6] is listed as 1.3.
`COc1ccc(C(=C(F)F)c2cc(OC)c(OC)c(OC)c2)cc1O`: the “Ratio IC50” value with HCT-116 [6] is 2.6. In addition, the result in the assay on NCI-H460 [7] was Active. In assay [5] (read-out: IC50), the IC50 came out at 2500 nM.
Consider `COc1ccc(/C(F)=C(/F)c2cc(OC)c(OC)c(OC)c2)cc1O`, for which, in the assay with NCI-H460 [8], the “Ratio IC50” value is listed as 1.6. In addition, the result in the assay on NCI-H460 [7] was Active.
Consider `C=C(c1ccc(OC)c(O)c1)c1cc(O)c(OC)c(OC)c1`, for which the 50% inhibitory concentration (IC50) in [2] stood at 25 nM; in the assay on MDA-MB-231, 8 nM; in the assay on HCT-116 [3], 34 nM; in the assay on K562 [4], 52 nM; in assay [5] (read-out: IC50) it was 5000 nM.
Regarding `COc1ccc(/C=C\c2cc(O)c(OC)c(OC)c2)cc1O`, the EC50 in the assay on P388 turned out to be 26 nM.
On to `COc1ccc(/C=C\c2cc(OC)c(OC)c(OC)c2)cc1O` [COMBRETASTATIN A4], for which the IC50 in assay [2] amounted to 5 nM; with MDA-MB-231, 3 nM; in the assay with HCT-116 [3], 2.3 nM; in the assay with K562 [4], 3.6 nM. In [1], this compound displayed a GI50 of 3.2 nM.
On to `COc1cc2c(c(OC)c1OC)-c1ccc(OC)c(=O)cc1[C@@H](NC(C)=O)CC2` [COLCHICINE], for which the IC50 in assay [2] worked out at 30 nM; with MDA-MB-231, 26 nM; in the assay with HCT-116 [3] it was 32 nM; with K562 [4], 29 nM; in [5] (read-out: IC50) it was 2100 nM.
In the case of `COc1ccc(/C=C\c2cc(OC)c3c(c2)OCO3)cc1O` [Combretastatin A-2], the concentration for 50% growth inhibition (GI50) in assay [1] is 31.6 nM.
In the case of `C=C(c1ccc(OC)c(OC)c1)c1cc(O)c(OC)c(OC)c1`, the IC50 is 5000 nM in assay [2]; 3000 nM in the assay on MDA-MB-231; 2800 nM with HCT-116 [3]; 3100 nM in the assay on K562 [4]; “Not Active” in assay [5].
As for `C=C(c1ccc(OC)c(O)c1)c1cc(OC)c(OC)c(OC)c1`, the IC50 in assay [2] stood at 5 nM; with MDA-MB-231, 4 nM; with HCT-116 [3], 2.5 nM; in the assay with K562 [4], 5 nM; in assay [5] (read-out: IC50), 2200 nM. The outcome in the assay with K562 [9] and with K562 [10] was Active. Also, the Activity result in the assay on K562 [11] is “Dose-dependent effect”.
Turning to `COc1ccc(C(=O)c2cc(OC)c(OC)c(OC)c2)cc1O` [PHENSTATIN], the IC50 in assay [2] came to 21 nM; with MDA-MB-231, 28 nM; in the assay on HCT-116 [3], 33 nM; in the assay on K562 [4], 41 nM; in [5] (read-out: IC50) it was 2000 nM.
For `C=C(c1ccc(OC)c(O)c1)c1cc(OC)c2c(c1)OCO2`, in that order: 32 nM, 48 nM, 38 nM, 38 nM and 3400 nM.
`COc1ccc(/C=C\c2cc(O)c(OC)c(OC)c2)cc1OC`: the EC50 with P388 worked out at 900 nM.
With `COc1ccc(/C=C(/C#N)c2cc(OC)c(OC)c(OC)c2)cc1O`, the “Ratio IC50” value in the assay with Colon 26 came out at 1.3.
